Data taken from ChEMBL document CHEMBL1156283, “Discovery and optimization of 2-(4-substituted-pyrrolo[2,3-b]pyridin-3-yl)methylene-4-hydroxybenzofuran-3(2H)-ones as potent and selective ATP-competitive inhibitors of the mammalian target of rapamycin (mTOR)” (Bioorg Med Chem Lett, 2010).

Tests used:
Aurora kinase B = Aurora kinase B (Homo sapiens, UniProt Q96GD4); assay: Inhibition of Aurora B
[1] = target: Cyclin-dependent kinase 1 (Homo sapiens, UniProt P06493); assay: Inhibition of CDK1
[2] = target: Cyclin-dependent kinase 2 (Homo sapiens, UniProt P24941); assay: Inhibition of CDK2
[3] = target: Glycogen synthase kinase-3 beta (Homo sapiens, UniProt P49841); assay: Inhibition of GSK3-beta
[4] = target: Ribosomal protein S6 kinase alpha-1 (Homo sapiens, UniProt Q15418); assay: Inhibition of RSK1
[5] = target: Mitogen-activated protein kinase 1 (Homo sapiens, UniProt P28482)
[6] = target: Tyrosine-protein kinase ABL1 (Homo sapiens, UniProt P00519); assay: Inhibition of ABL1
[7] = target: Tyrosine-protein kinase HCK (Homo sapiens, UniProt P08631); assay: Inhibition of HCK
[8] = target: Fibroblast growth factor receptor 1 (Homo sapiens, UniProt P11362)
[9] = target: Glycogen synthase kinase-3 alpha (Homo sapiens, UniProt P49840); assay: Inhibition of GSK3alpha
[10] = target: MAP kinase-activated protein kinase 2 (Homo sapiens, UniProt P49137)
[11] = target: Tyrosine-protein kinase Lyn (Homo sapiens, UniProt P07948); assay: Inhibition of LYN A
LNCaP = assay: Cytotoxicity against human LNCAP cells; assay type: functional, cell-based
Homo sapiens = species: Homo sapiens; assay: Selectivity ratio of IC50 for PI3Kalpha to IC50 for mTOR
How it was run: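 Selectivity is calculated as the IC50 against PI3K divided by the IC50 against mTOR.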

[12] = Half life in mouse microsomes in phase 1 using NADPH as a cofactor; assay type: ADME, Microsome
[13] = Half life in mouse microsomes in phase 1/2 using NADPH and UDPGA as a cofacto; assay type: ADME, Microsome
[14] = target: Serine/threonine-protein kinase mTOR (Homo sapiens, UniProt P42345); assay: Inhibition of mTOR
[15] = target: Phosphatidylinositol 4,5-bisphosphate 3-kinase catalytic subunit alpha isoform (Homo sapiens, UniProt P42336); assay: Inhibition of PI3Kalpha
Sequence of Phosphatidylinositol 4,5-bisphosphate 3-kinase catalytic subunit alpha isoform (P42336 whole entry, canonical isoform): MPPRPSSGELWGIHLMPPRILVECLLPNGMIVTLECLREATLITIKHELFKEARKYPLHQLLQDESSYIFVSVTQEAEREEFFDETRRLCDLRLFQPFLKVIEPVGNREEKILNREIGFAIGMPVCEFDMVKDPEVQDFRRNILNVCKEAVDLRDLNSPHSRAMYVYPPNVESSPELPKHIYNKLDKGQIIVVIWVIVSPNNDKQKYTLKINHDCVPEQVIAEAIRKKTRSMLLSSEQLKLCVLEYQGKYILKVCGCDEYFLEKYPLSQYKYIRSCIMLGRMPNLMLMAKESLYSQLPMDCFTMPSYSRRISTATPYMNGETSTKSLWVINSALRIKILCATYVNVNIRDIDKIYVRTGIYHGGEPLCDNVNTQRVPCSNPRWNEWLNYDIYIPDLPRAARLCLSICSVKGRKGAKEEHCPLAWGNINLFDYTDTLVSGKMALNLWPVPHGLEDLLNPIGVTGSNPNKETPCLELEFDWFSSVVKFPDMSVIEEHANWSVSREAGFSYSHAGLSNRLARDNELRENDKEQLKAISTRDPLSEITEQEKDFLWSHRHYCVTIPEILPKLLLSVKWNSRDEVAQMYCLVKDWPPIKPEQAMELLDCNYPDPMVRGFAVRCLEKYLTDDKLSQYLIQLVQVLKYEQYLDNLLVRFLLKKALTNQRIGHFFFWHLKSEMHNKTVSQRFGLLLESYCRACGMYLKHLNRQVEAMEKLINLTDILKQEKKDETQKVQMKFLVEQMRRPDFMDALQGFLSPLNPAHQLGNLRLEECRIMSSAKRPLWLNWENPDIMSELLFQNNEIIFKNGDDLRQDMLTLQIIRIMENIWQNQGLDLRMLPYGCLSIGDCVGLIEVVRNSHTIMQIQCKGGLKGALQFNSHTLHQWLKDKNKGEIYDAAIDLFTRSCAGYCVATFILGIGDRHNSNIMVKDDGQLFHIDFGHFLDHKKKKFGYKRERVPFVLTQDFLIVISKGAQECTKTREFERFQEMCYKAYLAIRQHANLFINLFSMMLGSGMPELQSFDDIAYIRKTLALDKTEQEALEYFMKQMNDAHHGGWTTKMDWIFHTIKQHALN

Sequence of Cyclin-dependent kinase 1 (P06493 whole entry): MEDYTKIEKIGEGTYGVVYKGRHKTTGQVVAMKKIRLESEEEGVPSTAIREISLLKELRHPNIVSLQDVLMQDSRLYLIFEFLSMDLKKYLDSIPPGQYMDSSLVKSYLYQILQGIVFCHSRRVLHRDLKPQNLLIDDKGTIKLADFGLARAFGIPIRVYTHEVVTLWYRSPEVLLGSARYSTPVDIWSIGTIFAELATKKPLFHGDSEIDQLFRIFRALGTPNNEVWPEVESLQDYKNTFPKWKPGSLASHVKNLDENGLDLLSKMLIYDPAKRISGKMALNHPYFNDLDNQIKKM
Sequence of Fibroblast growth factor receptor 1 (P11362 whole entry): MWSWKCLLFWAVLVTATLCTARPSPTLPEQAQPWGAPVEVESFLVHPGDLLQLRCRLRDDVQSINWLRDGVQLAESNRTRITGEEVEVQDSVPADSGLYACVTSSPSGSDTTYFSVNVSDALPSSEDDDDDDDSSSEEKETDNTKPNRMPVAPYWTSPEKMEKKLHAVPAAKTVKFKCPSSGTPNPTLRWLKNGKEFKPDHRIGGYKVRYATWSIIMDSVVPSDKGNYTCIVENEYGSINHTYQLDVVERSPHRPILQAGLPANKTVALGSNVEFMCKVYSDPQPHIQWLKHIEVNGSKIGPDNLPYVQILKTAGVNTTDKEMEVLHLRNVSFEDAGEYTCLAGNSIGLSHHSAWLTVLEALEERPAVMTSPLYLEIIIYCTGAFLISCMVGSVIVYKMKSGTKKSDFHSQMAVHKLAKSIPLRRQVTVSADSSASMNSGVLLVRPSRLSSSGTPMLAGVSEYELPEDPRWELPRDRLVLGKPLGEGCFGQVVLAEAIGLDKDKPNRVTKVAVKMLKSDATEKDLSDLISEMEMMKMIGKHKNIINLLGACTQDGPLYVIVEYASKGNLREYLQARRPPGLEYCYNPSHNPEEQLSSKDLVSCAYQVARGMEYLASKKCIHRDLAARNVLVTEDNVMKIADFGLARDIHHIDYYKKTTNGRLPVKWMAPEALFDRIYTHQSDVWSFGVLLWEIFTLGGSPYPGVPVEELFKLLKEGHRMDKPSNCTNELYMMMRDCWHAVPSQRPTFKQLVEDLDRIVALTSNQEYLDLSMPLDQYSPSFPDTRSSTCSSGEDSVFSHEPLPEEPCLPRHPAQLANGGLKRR
Sequence of MAP kinase-activated protein kinase 2 (P49137 whole entry): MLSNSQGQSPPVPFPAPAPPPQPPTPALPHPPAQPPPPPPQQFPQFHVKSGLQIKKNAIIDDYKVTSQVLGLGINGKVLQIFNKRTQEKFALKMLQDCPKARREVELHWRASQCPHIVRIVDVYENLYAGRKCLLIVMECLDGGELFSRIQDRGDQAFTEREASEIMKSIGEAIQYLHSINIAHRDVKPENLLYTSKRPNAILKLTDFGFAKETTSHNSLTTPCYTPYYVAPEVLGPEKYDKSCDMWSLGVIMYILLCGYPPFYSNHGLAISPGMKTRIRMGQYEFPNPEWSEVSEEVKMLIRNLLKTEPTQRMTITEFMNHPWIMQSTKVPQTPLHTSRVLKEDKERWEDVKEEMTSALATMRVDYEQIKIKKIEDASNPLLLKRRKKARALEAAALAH
Sequence of Glycogen synthase kinase-3 alpha (P49840 whole entry): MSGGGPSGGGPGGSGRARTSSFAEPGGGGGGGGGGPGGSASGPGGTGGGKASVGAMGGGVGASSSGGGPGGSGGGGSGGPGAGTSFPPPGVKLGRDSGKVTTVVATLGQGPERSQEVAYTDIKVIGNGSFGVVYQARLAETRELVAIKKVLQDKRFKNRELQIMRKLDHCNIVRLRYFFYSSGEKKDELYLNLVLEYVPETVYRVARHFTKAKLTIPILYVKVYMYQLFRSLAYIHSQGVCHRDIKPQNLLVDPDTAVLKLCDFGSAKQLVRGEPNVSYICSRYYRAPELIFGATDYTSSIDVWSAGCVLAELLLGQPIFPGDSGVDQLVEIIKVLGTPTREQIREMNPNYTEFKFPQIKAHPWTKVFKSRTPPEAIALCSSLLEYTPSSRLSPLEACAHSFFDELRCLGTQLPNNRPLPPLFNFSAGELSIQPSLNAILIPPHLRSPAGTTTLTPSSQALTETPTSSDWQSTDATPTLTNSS
Sequence of Tyrosine-protein kinase ABL1 (P00519 whole entry): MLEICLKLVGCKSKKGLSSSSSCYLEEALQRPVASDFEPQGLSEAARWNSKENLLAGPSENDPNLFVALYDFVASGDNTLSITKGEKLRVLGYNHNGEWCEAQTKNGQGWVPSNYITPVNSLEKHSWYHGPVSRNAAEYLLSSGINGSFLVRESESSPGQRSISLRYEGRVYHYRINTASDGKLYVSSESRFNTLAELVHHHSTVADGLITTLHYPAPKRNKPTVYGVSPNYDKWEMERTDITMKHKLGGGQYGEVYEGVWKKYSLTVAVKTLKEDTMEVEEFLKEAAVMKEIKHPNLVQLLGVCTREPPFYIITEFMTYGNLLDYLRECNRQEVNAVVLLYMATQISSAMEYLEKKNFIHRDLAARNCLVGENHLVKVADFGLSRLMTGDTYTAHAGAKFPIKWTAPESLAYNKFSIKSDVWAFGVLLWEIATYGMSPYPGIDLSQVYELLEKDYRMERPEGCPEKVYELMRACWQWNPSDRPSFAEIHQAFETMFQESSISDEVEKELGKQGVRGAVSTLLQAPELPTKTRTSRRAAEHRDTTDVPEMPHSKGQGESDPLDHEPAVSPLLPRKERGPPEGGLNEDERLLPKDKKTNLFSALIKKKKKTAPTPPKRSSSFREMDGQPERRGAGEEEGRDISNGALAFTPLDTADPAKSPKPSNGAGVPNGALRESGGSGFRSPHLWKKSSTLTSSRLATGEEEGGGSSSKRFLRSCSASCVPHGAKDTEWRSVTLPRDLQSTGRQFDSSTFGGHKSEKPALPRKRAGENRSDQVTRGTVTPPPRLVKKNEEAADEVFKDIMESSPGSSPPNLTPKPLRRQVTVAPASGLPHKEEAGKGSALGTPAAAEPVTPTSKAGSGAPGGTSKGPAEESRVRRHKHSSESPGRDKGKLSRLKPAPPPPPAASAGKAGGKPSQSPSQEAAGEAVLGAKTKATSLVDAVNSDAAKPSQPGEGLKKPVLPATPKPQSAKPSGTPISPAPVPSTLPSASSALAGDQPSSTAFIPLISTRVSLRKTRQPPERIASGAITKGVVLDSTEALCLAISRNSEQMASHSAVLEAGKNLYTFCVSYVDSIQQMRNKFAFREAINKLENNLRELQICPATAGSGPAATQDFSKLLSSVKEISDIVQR
Sequence of Tyrosine-protein kinase HCK (P08631 whole entry): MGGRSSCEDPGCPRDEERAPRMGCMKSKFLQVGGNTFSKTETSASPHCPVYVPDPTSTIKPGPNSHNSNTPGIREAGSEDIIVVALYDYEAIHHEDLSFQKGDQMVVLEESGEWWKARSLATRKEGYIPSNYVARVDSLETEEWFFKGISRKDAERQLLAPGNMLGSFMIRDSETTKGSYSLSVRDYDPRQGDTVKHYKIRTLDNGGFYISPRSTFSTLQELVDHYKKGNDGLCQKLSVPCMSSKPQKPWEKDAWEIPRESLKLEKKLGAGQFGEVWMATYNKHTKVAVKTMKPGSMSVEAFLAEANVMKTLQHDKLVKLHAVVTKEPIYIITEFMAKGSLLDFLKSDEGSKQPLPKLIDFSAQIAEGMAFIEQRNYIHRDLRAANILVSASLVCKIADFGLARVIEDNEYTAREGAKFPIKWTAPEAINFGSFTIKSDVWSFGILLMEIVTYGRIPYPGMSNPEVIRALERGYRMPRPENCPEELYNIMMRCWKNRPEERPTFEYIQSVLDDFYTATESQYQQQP

Row | SMILES | IC50 (LNCaP) [nM] | Ratio IC50 (Homo sapiens) | half-life [12] [min] | half-life [13] [min] | IC50 [14] [nM] | also measured
1 | Cn1cc(/C=C2\Oc3cccc(O)c3C2=O)c2c(-c3ccc(C(=O)NCCO)cc3)ccnc21 | – | – | – | – | – | IC50 (Aurora kinase B): 22200 nM; IC50 [1]: 39200 nM; IC50 [2]: 35500 nM; IC50 [3]: 5900 nM; IC50 [4]: 45900 nM; IC50 [5]: 50 nM; IC50 [6]: 9700 nM; IC50 [7]: 27100 nM; IC50 [8]: 50 nM; IC50 [9]: 10600 nM; IC50 [10]: 6.5 nM; IC50 [11]: 27700 nM
2 | Cn1cc(/C=C2\Oc3cc(O)ccc3C2=O)c2c(-c3ccccc3)ccnc21 | 1800 | 11 | – | – | – | –
3 | Cn1cc(/C=C2\Oc3cccc(O)c3C2=O)c2c(N3CCOCC3)ccnc21 | 5 | 24 | – | – | – | –
4 | CN1CCN(C(=O)C2CCN(c3ccnc4c3c(/C=C3\Oc5cccc(O)c5C3=O)cn4C)CC2)CC1 | < 1 | 12 | > 30 | > 30 | – | –
5 | CN1CCN(c2ccnc3c2c(/C=C2\Oc4cccc(O)c4C2=O)cn3C)CC1 | 3 | 63 | – | – | 2.75 | –
6 | Cn1cc(/C=C2\Oc3cccc(O)c3C2=O)c2c(N3C4CCC3COC4)ccnc21 | 2 | 9 | – | – | – | –
7 | Cn1cc(/C=C2\Oc3cccc(O)c3C2=O)c2c(-c3ccc(C(=O)N4CCOCC4)cc3)ccnc21 | 1 | 97 | > 30 | 10 | – | –
8 | CCn1cc(/C=C2\Oc3cccc(O)c3C2=O)c2c(-c3ccc(C(=O)N4CCN(CCO)CC4)cc3)ccnc21 | 4 | 98 | – | – | – | IC50 [15]: 455 nM
9 | CN(C)C(=O)c1ccc(-c2ccnc3c2c(/C=C2\Oc4cccc(O)c4C2=O)cn3C)cc1 | 4 | 65 | – | – | 0.55 | –
10 | Cn1cc(/C=C2\Oc3cccc(O)c3C2=O)c2c(N3CCC(CN)CC3)ccnc21 | 75 | 9 | – | – | – | –
11 | Cn1cc(/C=C2\Oc3cccc(O)c3C2=O)c2c(N3CCC(C(=O)N4CCOCC4)CC3)ccnc21 | < 1 | 45 | > 30 | > 30 | – | –
12 | CN1CCN(C(=O)c2ccc(-c3ccnc4c3c(/C=C3\Oc5cccc(O)c5C3=O)cn4C)cc2)CC1 | 9 | 70 | 28 | 24 | – | –
13 | Cn1cc(/C=C2\Oc3cccc(O)c3C2=O)c2c(-c3ccc(C(=O)N4CC5CCC(C4)O5)cc3)ccnc21 | 8 | 103 | 6 | 2 | 0.56 | –
14 | CN(C)C(=O)c1ccccc1-c1ccnc2c1c(/C=C1\Oc3cccc(O)c3C1=O)cn2C | > 60000 | 32.8 | – | – | – | –
15 | Cn1cc(/C=C2\Oc3cccc(O)c3C2=O)c2c(N3CC4CCC(C3)O4)ccnc21 | 2 | 274 | – | – | 0.38 | –
16 | Cn1cc(/C=C2\Oc3cc(O)cc(O)c3C2=O)c2c(-c3ccccc3)ccnc21 | 77 | 137 | 20 | 2 | 0.46 | –
17 | CN(C)C(=O)C1CCN(c2ccnc3c2c(/C=C2\Oc4cccc(O)c4C2=O)cn3C)CC1 | 1 | 46 | > 30 | 20 | 0.67 | IC50 [15]: 30 nM
18 | Cn1cc(/C=C2\Oc3cccc(O)c3C2=O)c2c(N3CCC(C(=O)N4CC5CCC(C4)O5)CC3)ccnc21 | 1 | 26 | > 30 | 16 | – | IC50 [15]: 52 nM
19 | Cn1cc(/C=C2\Oc3cc(O)cc(O)c3C2=O)c2cccnc21 | 6500 | 1.7 | – | – | 42 | IC50 [15]: 77 nM
20 | CN(C)C(=O)c1cccc(-c2ccnc3c2c(/C=C2\Oc4cccc(O)c4C2=O)cn3C)c1 | 600 | 20.5 | – | – | – | –
21 | Cn1cc(/C=C2\Oc3cccc(O)c3C2=O)c2c(N3CCC(C(N)=O)CC3)ccnc21 | 10 | 41 | – | – | 0.72 | –
22 | Cn1cc(/C=C2\Oc3cccc(O)c3C2=O)c2c(N3CCC(C(=O)N4CCN(CCO)CC4)CC3)ccnc21 | 1 | 13 | > 30 | 14 | 1.85 | IC50 [15]: 25 nM
23 | Cn1cc(/C=C2\Oc3cccc(O)c3C2=O)c2c(N3CCC(N)CC3)ccnc21 | 240 | 6 | – | – | – | –
24 | Cn1cc(/C=C2\Oc3cccc(O)c3C2=O)c2c(-c3ccc(C(=O)N4CCN(CCO)CC4)cc3)ccnc21 | 1 | 256 | > 30 | > 30 | 0.39 | –
25 | Cn1cc(/C=C2\Oc3cccc(O)c3C2=O)c2c(-c3ccccc3)ccnc21 | – | 25.8 | 22 | – | 3.45 | –
26 | Cn1cc(/C=C2\Oc3cc(O)cc(O)c3C2=O)c2c(-c3ccccc3)cccc21 | 1400 | – | – | – | – | IC50 [15]: 1480 nM
27 | CN1CCN(c2ccnc3c2c(/C=C2\Oc4cc(O)cc(O)c4C2=O)cn3C)CC1 | 110 | 46 | – | – | – | IC50 [15]: 43 nM
